Screening results: PubChem, The Scripps Research Institute Molecular Screening Center
Hits are enriched below; roughly 3.2% of the tested compounds scored in any of these assays.
HTRA1 inhibitor: inhibitors of human serine peptidase HTRA1 | Q92743 | recombinant HTRA1, FP-rhodamine activity-based probe, fluorescence polarization | inhibition, % at 5.96 µM | hit rate 0.5% among 340,000 | AID 504803; in the data active means inhibition above about 36%;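 further: 0% = enzyme with DMSO and 100% = wells lacking enzyme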
PRMT1 FP inh: PRMT1 (human) inhibition, primary screen; recombinant PRMT1, activity-based probe fluorescence polarization; inhibition, % at 2.79 µM; hit rate 1.3% among 370,000; AID 652257;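 active means inhibition above about 21% made by adding two undisclosed values, limit read from the data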
LEDGF integ inh: blocks HIV-1 LEDGF/p75-dependent DNA integration | TR-FRET IN-LEDGF/p75 DNA integration, Eu/Cy5 | inhibition, % at 3.7 µM | hit rate 0.64% among 370,000;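 active means inhibition above the screen-wide mean plus 3 SD, cut at about 13% in these data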;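 further: signal is the Cy5 over europium emission ratio at 671 and 618 nm; 0% = plate median of compound wells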
rCAG RNA binder: binds r(CAG) RNA repeats; r(CAG) RNA repeat, TO-PRO-1 dye displacement fluorescence; inhibition, % at 3 µM; hit rate 1.3% among 370,000; AID 651821;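 active means inhibition above the plate cutoff, the mean of all test compounds on that plate plus 3 SD, cut at about 35% in these data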;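 further: 0% = DMSO alone and 100% = 100 µM mitoxantrone as full dye displacement; higher means more dye released from RNA so lower well fluorescence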
ABHD4 inh: inhibits mouse alpha/beta hydrolase domain 4; Q8VD66; purified mABHD4, FP-Rh probe fluorescence polarization; inhibition, % at 8.92 µM; hit rate 0.54% among 370,000;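 active means inhibition exceeding the mean over every tested compound plus 3 SD, cut at about 30% in these data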;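 further: 0% = plate median of compound wells and 100% = S159A mutant with DMSO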
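System: mouse ABHD4 enzyme, wild type / Medium: HEPES pH 7.0, NaCl, Pluronic buffer / Reagent: FP-Rh activity-based fluorescent probe / Control set: S159A mutant high control, sample median low control / Detection: fluorescence polarization with parallel and perpendicular emission, 525/598 nm / Schedule: 45 min + 60 min at 25 °C / Compound dosing: 8.92 µM, single dose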
DAGLB inhibitor: blocks human DAGLB lipase activity | HEK293T DAGLB membrane lysate, EnzChek fluorogenic substrate | inhibition, % at 5.17 µM | hit rate 0.059% among 340,000 | AID 504411; in the data active means inhibition above about 34%;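 further: 0% = enzyme with vehicle and 100% = wells lacking enzyme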
Target sequence (Q8NCG7 whole entry, looked up): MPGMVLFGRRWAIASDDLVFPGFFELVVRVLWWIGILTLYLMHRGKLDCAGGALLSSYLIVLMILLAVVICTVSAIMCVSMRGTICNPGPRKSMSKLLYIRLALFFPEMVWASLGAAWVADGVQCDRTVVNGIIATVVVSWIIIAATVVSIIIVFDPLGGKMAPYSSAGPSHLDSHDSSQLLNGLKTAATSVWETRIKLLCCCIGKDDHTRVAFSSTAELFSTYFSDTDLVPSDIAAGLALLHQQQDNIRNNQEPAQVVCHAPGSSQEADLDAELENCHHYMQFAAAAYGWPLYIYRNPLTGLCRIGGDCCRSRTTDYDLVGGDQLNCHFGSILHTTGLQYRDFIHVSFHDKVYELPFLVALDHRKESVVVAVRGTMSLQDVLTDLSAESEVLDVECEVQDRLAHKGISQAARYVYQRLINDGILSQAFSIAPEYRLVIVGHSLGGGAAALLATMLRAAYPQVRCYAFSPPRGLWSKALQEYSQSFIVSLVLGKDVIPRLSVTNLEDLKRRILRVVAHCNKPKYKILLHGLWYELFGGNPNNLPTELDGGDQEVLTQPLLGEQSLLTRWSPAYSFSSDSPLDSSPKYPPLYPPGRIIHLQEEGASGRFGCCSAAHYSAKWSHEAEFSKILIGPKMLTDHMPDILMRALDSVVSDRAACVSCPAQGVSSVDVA
PRMT1 inh conf: PRMT1 (human) inhibition, FP confirmation | shares compounds with PRMT1 FP inh | recombinant His-PRMT1, activity-based probe fluorescence polarization | inhibition, % at 2.79 µM | hit rate 42% among 3,300 | AID 687036;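 active means mean inhibition across replicates above the hit cutoff derived for the earlier primary screen, cut at about 22% in these data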
Numbers without * were called inactive; / = no result given.

SMILES	HTRA1 inhibitor	PRMT1 FP inh	LEDGF integ inh	rCAG RNA binder	ABHD4 inh	DAGLB inhibitor	PRMT1 inh conf
CCOc1cccc(N2C(=O)CC(N3CCC(C(N)=O)(N4CCCCC4)CC3)C2=O)c1 (configuration not stated)	-1.8	40.3*	-3.3	2.3	-4.6	2.9	-0.3
CC(=O)Nc1ccc(SCC(=O)NC(=O)c2ccc(S(=O)(=O)N(C)C)cc2)cc1	3.4	50.2*	-1.0	8.2	0.4	-2.2	42.6*
N#Cc1c(-c2ccco2)c2c([nH]c1=S)CCCC2	0.0	59.2*	8.3	24.3	16.7	1.3	24.8*
Cn1cccc1/C=N/NC(=O)c1ccccn1	3.6	0.0	-1.6	0.1	2.3	-1.7	/
O=C(CSc1nnc(-c2ccncc2)n1Cc1ccco1)Nc1nccs1	9.2	2.7	5.9	-4.2	-3.6	0.7	/
CN(C)c1ccc(NC(=S)NC(=O)/C=C/c2ccco2)cc1	5.9	27.3*	10.2	3.1	8.3	1.3	-0.5
CCN(CC)c1ccc(/C=N/n2c(-c3ccccc3Br)n[nH]c2=S)cc1	-6.4	25.2*	-1.6	27.8	-3.1	3.5	7.7
O=C1C2C3C=CC(O3)C2C(=O)N1Cc1ccncc1 (configuration not stated)	2.5	42.8*	-1.4	0.7	12.6	1.5	-0.1
Cc1cc(C)c[n+](-c2[nH]c(=O)sc2/C=N/NC([S-])=Nc2ccccc2)c1	6.9	48.2*	-1.3	-41.1	18.5	-1.4	31.0*
Cc1cc(C)nc(Sc2ncnc(N)c2[N+](=O)[O-])n1	-6.6	46.9*	-6.0	0.2	6.1	-5.0	19.0
COCCNc1nc(-c2cc(-c3ccc(Cl)cc3)on2)cc(C(C)C)n1	-15.5	1.0	1.7	2.7	-1.2	-6.1	/
CC1SC(c2ccc(F)cc2)N(CCc2ccccc2)C1=O (configuration not stated)	-7.9	0.3	7.7	-6.0	-2.9	-3.6	/
Oc1c(CN2CCOCC2)cc(CN2CCOCC2)cc1CN1CCOCC1	0.0	2.0	-7.0	0.8	-1.3	1.4	/
CC1(c2cc([N+](=O)[O-])cc([N+](=O)[O-])c2)CC(C)(C)N(C(=O)c2ccccc2)c2ccccc21 (configuration not stated)	-2.1	-0.8	-2.1	5.7	0.8	-16.8	/
Cc1nc(N)sc1-c1csc(Nc2cccc(O)c2)n1	16.0	25.2*	7.4	20.2	21.5	-3.5	4.9
CC1(C(=O)NS(=O)(=O)c2ccc(Cl)cc2)CCN1C(=O)Cc1ccccc1 (configuration not stated)	/	-4.5	-1.5	4.4	-0.1	/	/
CC1(c2cccc3ccccc23)NC(=O)N(CC(=O)NC2CCS(=O)(=O)C2)C1=O (configuration not stated)	-1.9	-1.4	0.4	-0.1	0.1	0.1	/
Oc1ccccc1/C=N/Nc1nc2ccccc2o1	12.5	6.0	-6.6	6.1	15.4	3.1	/
CCC(C)[C@H](NC(=O)NCCCc1ccccc1)C(=O)OC (some centres not stated)	1.6	1.0	-0.4	-7.5	-1.4	-1.0	/
CCOc1ccc(OCC(=O)OCC(=O)Nc2ccccc2C#N)cc1	-3.7	0.3	2.0	-1.6	4.0	-3.9	/
COc1cc(-c2nc3ccccn3c2/N=C/c2ccc(F)cc2)ccc1O	-9.3	-4.7	-1.0	-2.3	2.6	-2.0	/
CCOC(CNC(=O)CCc1c(C)nc2nc(C)nn2c1C)OCC	3.5	-3.2	-1.6	-3.3	3.6	-0.8	/
Cc1ccc(SSc2cc(C)ccc2N)c(N)c1	-2.0	69.8*	-2.8	5.8	14.0	-17.2	86.9*
CN1C2C=CC(=O)C1C1C(=O)N(c3ccccc3)C(=O)C12 (configuration not stated)	/	28.1*	-0.2	0.9	-0.6	/	2.3
CC(C)COC(=O)NCC12C=CC(O1)C1C(=O)N(c3ccc(Cl)cc3)C(=O)C12 (configuration not stated)	0.6	37.4*	-2.0	-0.5	3.5	0.1	33.3*
CCOc1cc(C(=O)Nc2cc(=O)n(C)c(=O)n2C)cc(OCC)c1OCC	2.0	-2.4	0.0	-1.9	2.1	-1.9	/
COc1ccc(OC)c(-n2c(=S)[nH]c3c(sc(=S)n3-c3ccccc3C)c2=O)c1	3.4	48.1*	-1.6	5.5	7.9	2.8	3.2
